Source: ChEMBL document CHEMBL1146574, “A novel 5-HT receptor ligand and related cytotoxic compounds from an acid mine waste extremophile” (J Nat Prod, 2003)

Assays:
[1] = target: 5-hydroxytryptamine receptor 2A (Rattus norvegicus) (UniProt P14842); assay: Displacement of [3H]ketanserin from rat 5HT2A receptor expressed in mouse NIH3T3 cells assessed as bound radiolabeled ligand remaining by liquid scintillation relative to control; format: cell-based
How it was run: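 Crude membranes from confluent NIH 3T3 cells stably expressing rat 5-HT2A receptor (DMEM, 10% calf serum, geneticin), prepared freshly in 50 mM Tris, 4 mM CaCl2, 10 µM pargyline, pH 7.4. Tritiated ligand 0.5 nM final; nonspecific binding with 10 µM 5-HT; test compounds at 100 µM. Triplicate 1 mL reactions, 30 min at 30 °C. Glass-fiber filtration, scintillation counting, reported as percent of control binding.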

Artemia = assay: Toxicity against brine shrimp; format: organism-based; conditions: in vivo

5-hydroxytryptamine receptor 2A (Rattus norvegicus), sequence (P14842 whole entry): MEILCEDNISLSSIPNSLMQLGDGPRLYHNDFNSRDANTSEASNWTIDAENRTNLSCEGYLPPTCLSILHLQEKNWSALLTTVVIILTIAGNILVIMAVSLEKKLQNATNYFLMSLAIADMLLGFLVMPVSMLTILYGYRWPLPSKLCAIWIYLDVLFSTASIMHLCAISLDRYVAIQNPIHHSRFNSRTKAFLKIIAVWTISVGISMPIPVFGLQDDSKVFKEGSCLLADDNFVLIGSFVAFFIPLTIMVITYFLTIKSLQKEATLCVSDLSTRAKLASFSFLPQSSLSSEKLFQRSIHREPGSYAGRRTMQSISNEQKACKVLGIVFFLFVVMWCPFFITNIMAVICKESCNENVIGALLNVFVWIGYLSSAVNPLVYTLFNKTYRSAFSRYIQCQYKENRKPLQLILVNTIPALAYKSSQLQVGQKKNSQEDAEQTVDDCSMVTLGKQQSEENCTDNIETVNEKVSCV

SMILES	Activity [1] [%]	Activity (Artemia)
CC(=O)NC(Cc1ccc(OCC=C(C)C)cc1)C(=O)O (stereo not given)	85	Toxic
CC(=O)OCCc1ccc(OCC=C(C)C)cc1 [ETROGOL ACETATE]	11	Toxic
C[C@H]1CC[C@H]2[C@H]1C[C@]1([C@@H](C)CO)CC[C@]2(C)O1		Non-toxic
C[C@H]1CC[C@H]2[C@H]1C[C@H](C(C)(C)O)CC[C@@]2(C)O		Non-toxic
CC(C)=CCOc1ccc(CCO)cc1 [ETROGOL]	85	Toxic
C=C(C)[C@@H]1CC[C@@](C)(O)[C@H]2CC[C@H](C)[C@@H]2C1		Non-toxic
COC(=O)C(Cc1ccc(OCC=C(C)C)cc1)NC(C)=O (stereo not given)	85	
